Here are results for four compounds from ChEMBL document CHEMBL1129690, “Design, synthesis, and structure-activity relationship studies of novel 1-[(1-acyl-4-piperidyl)methyl]-1H-2- methylimidazo[4,5-c]pyridine derivatives as potent, orally active platelet-activating factor antagonists” (J Med Chem, 1996).

Holding throughout (format): functional
In assay [1] the test system is Mus musculus. The assay can be described thus: Dosage required to inhibit PAF-induced mortality in mice by 50% through oral administration. The settings on record: read-out: ID50 (the source's name). The method in brief: (§1)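 Male Swiss mice, 22-26 g, groups of 10. Test article given iv (10 mL/kg, saline vehicle) 5 min before, or po (20 mL/kg, 1% Tween 80) 60 min before, tail-vein C-18-PAF 100 µg/kg plus propranolol 1 mg/kg. Mortality scored 2 h after PAF; % inhibition vs vehicle controls. ID50 by linear regression, ≥4 points.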

The test system of assay [2] is Mus musculus. The assay is described as follows: Compound after an intravenous dose of 0.03 mg/Kg was tested for the inhibition of PAF-induced mortality in mice. Summed up:
as §1

The species entered for the next assay is Oryctolagus cuniculus. The assay is described as follows: Concentration required to inhibit PAF-induced maximum platelet aggregation in rabbit platelet-rich plasma. The method in brief: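 PRP prepared by centrifugation at 250g, 10 min, 4 °C, and diluted with platelet-poor plasma (3000g, 10 min) to 3.5 × 10⁵ platelets/mm³. Aggregation triggered by C-18-PAF at 1.5 × 10^-8 M and read on a dual-channel aggregometer. IC50 from linear regression of at least four points, each the mean of one to three independent experiments.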

For the next assay, the system named is Rattus norvegicus. The assay is described as follows: Dose required to reduce the lowering of the arterial blood pressure caused by PAF by 50% after intravenous administration in rats. The settings on record: read-out: ID50 (the source's name). Summed up:
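Rats with both femoral veins catheterized, one for test compound and one for PAF (0.5 µg/kg). Compound given iv in saline (1 mL/kg) 3 min before PAF. Blood pressure monitored; % inhibition of hypotension calculated versus controls. ID50 from linear regression of at least four doses, each the mean of two or more independent experiments.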

The test system of assay [3] is Mus musculus. The assay can be described thus: Compound after an intravenous dose of 0.01 mg/Kg was tested for the inhibition of PAF-induced mortality in mice. Summed up: as §1

On to `Cc1nc2cnccc2n1CC1CCN(C(=O)N[C@@H](C)c2ccccc2)CC1`, for which the ED50 in the assay on Mus musculus [1] was above 1 mg/kg; with Rattus norvegicus it was 0.21 mg/kg. For the same compound, at 0.03 mg/kg the inhibition in vivo with Mus musculus [2] was 45%. Further, the IC50 – broadly, the concentration at which inhibition is half-maximal – in the assay filed under Oryctolagus cuniculus came out at 41 nM.
For `CCOC(=O)[C@@H](NC(=O)N1CCC(Cn2c(C)nc3cnccc32)CC1)c1ccccc1`, the ED50 with Mus musculus [1] was above 1 mg/kg; with Rattus norvegicus it was 0.061 mg/kg. 0.01 mg/kg produced 50% inhibition in vivo with Mus musculus [3]. Also, the IC50 in the assay filed under Oryctolagus cuniculus was found to be 16 nM.
Take `CC/C(=C\C(=O)N1CCC(Cn2c(C)nc3cnccc32)CC1)c1ccccc1`: the results for the ED50 in the assay with Mus musculus [1] and with Rattus norvegicus were above 1 mg/kg and 0.0054 mg/kg, respectively. Moreover, the inhibition in vivo – broadly, the drop in the measured response relative to a control, in per cent – at 0.03 mg/kg with Mus musculus [2] amounted to 50%. Further, in the assay filed under Oryctolagus cuniculus, the IC50 was 13 nM.
Consider `Cc1nc2cnccc2n1CC1CCN(S(=O)(=O)CC(C)(C)c2ccccc2)CC1`, for which the ED50 is above 1 mg/kg in the assay with Mus musculus [1] and 0.087 mg/kg in the assay with Rattus norvegicus. Further, at 0.01 mg/kg the inhibition in vivo with Mus musculus [3] was 50%. Also, the IC50 in the assay listed under Oryctolagus cuniculus amounted to 6.2 nM.
